ChEMBL document CHEMBL1132298, “Synthesis and antimalarial activity of cyclic peroxides, 1,2,4,5, 7-pentoxocanes and 1,2,4,5-tetroxanes” (J Med Chem, 1999)
pEC50: −log10 of the molar value.

How the values were obtained:
FM3A [1] = assay: In vitro cytotoxicity in mouse mammary tumor FM3A cells; Nontoxic at a 1*10^-4 M concentration.; type: functional, cell-based
FM3A [2] = assay: Selectivity index as EC50 FM3A /EC50 Plasmodium falciparum; type: functional
Plasmodium falciparum [3] = assay: Antiparasitic activity against Plasmodium falciparum FCR-3
Mus musculus [4] = assay: In vivo antimalarial activity against Plasmodium berghei NK 65 in mice (Mus musculus) at 20 mg/kg/day; type: functional
In short: (§1)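 Male ICR mice, 5 weeks old, 22-25 g, five per group. Infected iv (tail vein) with 1 × 10⁶ P. berghei NK 65 parasitized erythrocytes in 0.2 mL 0.9% NaCl. Compound in DMSO given ip once daily on days 0-3, first dose 2 h after inoculation. Controls were DMSO-dosed. Day-4 parasitemia counted on Giemsa tail-blood smears (1 × 10⁴ RBCs). Percent suppression relative to controls, mean of five mice.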

Mus musculus [5] = assay: In vivo antimalarial activity against Plasmodium berghei NK 65 in mice (Mus musculus) at 50 mg/kg/day; type: functional; in short: as §1
FM3A [6] = assay: In vitro cytotoxicity in mouse mammary tumor FM3A cells; type: functional, cell-based
Plasmodium falciparum [7] = assay: In vitro antimalarial activity against chloroquine-sensitive Plasmodium falciparum FCR3; Not toxic at 100uM; type: functional, organism-based

Row | Structure (SMILES) | EC50 (FM3A [1]) | Selectivity (FM3A [2]) | pEC50 (Plasmodium falciparum [3]) | Growth inhibition (Mus musculus [4]) [%] | Growth inhibition (Mus musculus [5]) [%] | pEC50 (FM3A [6]) | EC50 (Plasmodium falciparum [7])
1 | COc1ccc(C(=O)CCC[C@H]2OO[C@H](CCCC(=O)c3ccc(OC)cc3)OO2)cc1 | Not toxic | >5 | 4.70 | – | – | – | –
2 | O=C(CCC[C@H]1OO[C@H](CCCC(=O)c2ccccc2)OO1)c1ccccc1 | Not toxic | >250 | 6.40 | 30 | 40 | – | –
3 | Fc1ccc(C2OOC3CCCC(c4ccccc4)(OO2)O3)cc1 (stereo not given) | – | 6 | 5.55 | – | – | 4.77 | –
4 | FC(F)(F)c1ccc(C2OOC(c3ccc(C(F)(F)F)cc3)OO2)cc1 (stereo not given) | Not toxic | – | – | – | – | – | Not toxic
5 | CC(C)(C)C1OOC2CCCC(c3ccccc3)(OO1)O2 (stereo not given) | – | 2 | 4.77 | – | – | 4.59 | –
6 | C1CCC([C@H]2OO[C@H](C3CCCCC3)OO2)CC1 | – | 55 | 6.70 | 50 | 96 | 4.96 | –
7 | COc1ccc(C(=O)CCCC2OOC3CCCC(c4ccc(OC)cc4)(OO2)O3)cc1 (stereo not given) | – | 19 | 6.03 | – | – | 4.74 | –
8 | COc1ccc(C2OOC(c3ccc(OC)cc3)OO2)cc1 (stereo not given) | Not toxic | >127 | 6.10 | – | – | – | –
9 | O=C(CCC[C@H]1OO[C@H](CCCC(=O)c2ccc(F)cc2)OO1)c1ccc(F)cc1 | Not toxic | >169 | 6.29 | 0 | 30 | – | –
10 | C[C@@H]1CC[C@H]2[C@@H](C)C(=O)O[C@@H]3O[C@@]4(C)CC[C@@H]1[C@]32OO4 [ARTEMISININ] | – | – | 8.11 | 93 | 100 | 5.00 | –
11 | FC(F)(F)c1ccccc1C1OOC(c2ccccc2C(F)(F)F)OO1 (stereo not given) | – | 5 | 6.22 | – | – | 5.52 | –
12 | Fc1ccc(C23CCCC(OOC(C4CCCCC4)OO2)O3)cc1 (stereo not given) | – | 17 | 6.82 | – | – | 5.60 | –
13 | O=C(CCC[C@H]1OO[C@@H](CCCC(=O)c2ccccc2)OO1)c1ccccc1 | Not toxic | >8 | 4.92 | – | – | – | –
14 | c1ccc([C@H]2OO[C@H](c3ccccc3)OO2)cc1 | Not toxic | >91 | 5.96 | 6 | 50 | – | –
15 | c1ccc(C[C@H]2OO[C@H](Cc3ccccc3)OO2)cc1 | Not toxic | >7 | 4.85 | – | – | – | –
16 | CCC(CC)C1OOC2CCCC(c3ccccc3)(OO1)O2 (stereo not given) | – | 65 | 6.29 | 15 | 18 | 4.48 | –
17 | CCCCCCC[C@H]1OO[C@H](CCCCCCC)OO1 | Not toxic | >67 | 5.82 | – | – | – | –
18 | c1ccc(C2OOC3CCCC(c4ccccc4)(OO2)O3)cc1 (stereo not given) | – | 36 | 5.85 | – | – | 4.30 | –
19 | Fc1ccc(C2OOC(c3ccc(F)cc3)OO2)cc1 (stereo not given) | Not toxic | >200 | 6.30 | 50 | 90 | – | –
20 | Fc1ccc(C2OOC3CCCC(c4ccc(F)cc4)(OO2)O3)cc1 (stereo not given) | – | 5 | 5.72 | – | – | 5.05 | –
21 | O=C(CCCC1OOC2CCCC(c3ccc(F)cc3)(OO1)O2)c1ccc(F)cc1 (stereo not given) | Not toxic | >141 | 6.15 | 0 | 0 | – | –
22 | CCCCCCCC1OOC2CCCC(c3ccccc3)(OO1)O2 (stereo not given) | – | – | 5.82 | – | – | 4.92 | –
23 | O=C(CCCC1OOC2CCCC(c3ccccc3)(OO1)O2)c1ccccc1 (stereo not given) | Not toxic | >77 | 5.89 | – | – | – | –
24 | c1ccc(C23CCCC(OOC(C4CCCCC4)OO2)O3)cc1 (stereo not given) | – | 48 | 6.68 | 0 | 15 | 5.00 | –
25 | Fc1ccc(C23CCCC(OOC(c4ccccc4)OO2)O3)cc1 (stereo not given) | – | 4 | 5.54 | – | – | 5.09 | –
